Data set [1] concerns the target T1, Lymphocyte function-associated antigen 3/T-cell surface antigen CD2 (Homo sapiens) (UniProt P06729+P19256). Briefly: (§1) Inhibition of CD2-CD58 protein-protein interaction assessed as inhibition of cell adhesion between CD58 expressing human Caco2 cells and CD2 expressing human Jurkat cells by BCECF-AM fluorescent dye based fluorimetric assay. Further details: concentration or dose not given beside the values. The settings on record: concentration not given here.

Data set [2] can be described thus: Toxicity in human Caco2 cells assessed as cell viability incubated for 2 hrs by CellTiter-Glo assay. It is filed as cell-based. The settings on record: Caco-2 cells, read-out: Activity. The gist of the method: (§2)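 Caco-2 cells exposed to peptide (200–0.1 µM, diluted in serum-free medium from DMSO stock) for 2 and 3 h, washed with PBS, then CellTiter-Glo luminescence read. Blank-subtracted, with 0.1% SDS and 1% DMSO controls. Viability relative to cells without peptide; triplicates in two independent runs.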
In general terms: ATP-based viability assays read luminescence as a measure of living cells.

Data set [3] is described as follows: Toxicity in human Jurkat cells assessed as cell viability incubated for 2 hrs by CellTiter-Glo assay. The settings on record: read-out: Activity. It counts as cell-based. The gist of the method: (§3)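 Jurkat suspensions treated in tubes with peptide (diluted in serum-free medium from DMSO stock) for 2 h, washed by centrifugation, then CellTiter-Glo luminescence read on a microplate. Blank-subtracted, with SDS and 1% DMSO controls. Viability relative to cells without peptide; triplicates in two independent runs.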

The test system of a further data set is T-cell. Briefly: Inhibition of T-cell response to type 2 collagen in type 2 collagen primed T cells derived from transgenic mouse expressing functional HLA-DQ8 by [3H]thymidine incorporation assay. It counts as cell-based. The gist of the method: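 Lymph node cells (draining popliteal, caudal, lumbar) taken 10 days after intradermal tail-base immunization of HLA-DQ8 transgenic mice with 200 µg native chick CII in CFA (1:1). 1 × 10^6 LNC challenged in vitro with CII at 50 µg/mL, with peptide at four concentrations (10–.01 µM); 3H-thymidine (1 µCi/well) pulse for last 18 h; Δcpm = test minus medium control; mean ±S.D., N = 4.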
Background: Uptake of a labelled nucleoside into DNA is a usual measure of proliferation.

For data set [4], the target named is T1, Lymphocyte function-associated antigen 3/T-cell surface antigen CD2 (Homo sapiens). Briefly: Inhibition of CD2-CD58 protein-protein interaction assessed as inhibition of cell adhesion between CD58 expressing human Caco2 cells and CD2 expressing human Jurkat cells at =< 1 uM by BCECF-AM fluorescent dye based fluorimetric assay.
For data set [5], the target named is T2, Lymphocyte function-associated antigen 3/T-cell surface antigen CD2 (Homo sapiens, UniProt P06729+P19256).
T2 sequence (P06729 whole entry): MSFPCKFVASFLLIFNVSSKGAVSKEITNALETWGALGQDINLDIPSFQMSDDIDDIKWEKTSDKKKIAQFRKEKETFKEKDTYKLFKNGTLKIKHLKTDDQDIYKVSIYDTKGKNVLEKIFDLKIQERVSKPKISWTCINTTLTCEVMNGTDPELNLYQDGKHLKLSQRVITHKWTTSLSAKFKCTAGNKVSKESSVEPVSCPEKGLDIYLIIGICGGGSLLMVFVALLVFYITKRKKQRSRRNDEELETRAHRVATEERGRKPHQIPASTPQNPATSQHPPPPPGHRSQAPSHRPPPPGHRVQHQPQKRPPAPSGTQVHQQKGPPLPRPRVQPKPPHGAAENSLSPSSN
T2 sequence (P19256 whole entry): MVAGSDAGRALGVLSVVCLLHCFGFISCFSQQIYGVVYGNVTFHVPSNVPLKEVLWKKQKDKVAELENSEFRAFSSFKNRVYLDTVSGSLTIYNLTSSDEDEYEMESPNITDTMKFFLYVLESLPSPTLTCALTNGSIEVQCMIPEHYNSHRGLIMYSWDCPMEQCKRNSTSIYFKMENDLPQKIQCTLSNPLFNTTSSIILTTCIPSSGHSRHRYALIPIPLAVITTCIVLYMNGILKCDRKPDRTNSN
The description is as §1.

A short description of data set [6]: Toxicity in human Caco2 cells assessed as cell viability at 200 uM incubated for 2 hrs by CellTiter-Glo assay. It is filed as cell-based. The following applies: Caco-2 cells, read-out: Activity. The gist of the method: as §2
A short description of data set [7]: Toxicity in human Jurkat cells assessed as cell viability at 200 yuM incubated for 2 hrs by CellTiter-Glo assay. It is filed as cell-based. The settings on record: read-out: Activity. The gist of the method:
as §3

*1 amine or outer side, *2 acyl side, *3 side chain or, on linkers, in order; H or OH if unused. Where a SMILES comes first, the peptide text is derived from it. [ ]: non-standard residue; d: D form. X1 = O=C(CCc1cccc2c1oc1c(CCN[*:1])cccc12)[*:2]

A word on the inhibition: it is the percentage by which the read-out fell short of the control. Take `CC[C@H](C)[C@@H]1NC(=O)[C@H](CC(=O)O)NC(=O)[C@H](CC(=O)O)NC(=O)CCc2cccc3c2Oc2c(cccc2-3)CCNC(=O)[C@H](CC(=O)O)NC(=O)[C@H](Cc2ccc(O)cc2)NC(=O)[C@H]([C@@H](C)CC)NC(=O)[C@H](CO)NC(=O)[C@H](CCCCN)NC1=O` (cyclo(DDIKSIYD[X1])): in data set [1], the inhibition is below 20%.

With `CC[C@H](C)[C@@H]1NC(=O)[C@H](CC(=O)O)NC(=O)[C@H](CC(=O)O)NC(=O)[C@@H]2CCCN2C(=O)[C@H]2CCCN2C(=O)[C@H](CC(=O)O)NC(=O)[C@H](Cc2ccc(O)cc2)NC(=O)[C@H]([C@@H](C)CC)NC(=O)[C@H](CO)NC(=O)[C@H](CCCCN)NC1=O`, the viability at 2 h in data set [2] and in data set [3] was above 95% each time. In the data set on T-cell, the inhibition entry was “Dose-dependent effect”.

As for `CC[C@H](C)[C@@H]1NC(=O)[C@H](CCCCN)NC(=O)[C@H](CC(=O)O)NC(=O)[C@H](CC(=O)O)NC(=O)CCc2cccc3c2Oc2c(cccc2-3)CCNC(=O)[C@H](CC(=O)O)NC(=O)[C@H](Cc2ccc(O)cc2)NC1=O` (cyclo(DDKIYD[X1])), the inhibition in data set [1] was below 20%.

As for `CC[C@H](C)[C@@H]1NC(=O)[C@H](Cc2ccc(O)cc2)NC(=O)[C@H](CC(=O)O)NC(=O)CCc2cccc3c2Oc2c(cccc2-3)CCNC(=O)[C@H](CC(=O)O)NC(=O)[C@H](CC(=O)O)NC(=O)[C@H]([C@@H](C)CC)NC(=O)[C@H](CCCCN)NC(=O)[C@H](CO)NC1=O` (cyclo(DD[X1]DYISKI)), in data set [1], the inhibition is below 20%.

As to H-KGKTDAISVKAI-NH2, the inhibition in data set [1] was found to be 18%.

A word on the IC50: it is the point on the concentration scale where inhibition reaches its midpoint. For the compound `CC[C@H](C)[C@@H]1NC(=O)[C@H](Cc2ccc(O)cc2)NC(=O)[C@H](CC(=O)O)NC(=O)CCc2cccc3c2Oc2c(cccc2-3)CCNC(=O)[C@H](CC(=O)O)NC(=O)[C@H](CC(=O)O)NC(=O)[C@H](CCCCN)NC1=O` (cyclo(DD[X1]DYIK)), the inhibition in data set [4] was 80%. The half-maximal inhibitory concentration (IC50) in data set [5] stood at 11.1 nM. Moreover, the viability at 2 h in data set [2] and in data set [3] was above 95% each time. Also, the viability at 2 h, 200 µM in data set [6] and in data set [7] was 90% each time.

On to `CC[C@H](C)[C@@H]1NC(=O)[C@H](CCCCN)NC(=O)[C@H](CC(=O)O)NC(=O)[C@H](CC(=O)O)NC(=O)[C@@H]2CCCN2C(=O)[C@H]2CCCN2C(=O)[C@H](CC(=O)O)NC(=O)[C@H](Cc2ccc(O)cc2)NC1=O`, for which the inhibition in data set [1] is below 20%.
